Results reported in ChEMBL document CHEMBL3525925, “In vitro studies on the oxidative metabolism of 20(s)-ginsenoside Rh2 in human, monkey, dog, rat, and mouse liver microsomes, and human liver s9” (Drug Metab Dispos, 2012).

Tests used:
Liver microsome [1] = experiment: Drug level in human liver microsomes treated with 10 uM 20(S)-ginsenoside Rh2 for 60 mins by MS2 spectra; format: ADME; settings: 1 h
Procedure, shortened: (§1)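 Rh2 at 10 μM final (from methanol stock; 0.1% v/v methanol final) in 100 mM potassium phosphate pH 7.4 with 2 mM NADPH, open-to-air tubes at 37°C. 3 min preincubation, then started with liver microsomes or S9 at 1 mg/ml protein. Incubated 60 min, stopped with equal volume ice-cold acetonitrile. Controls lacked NADPH; duplicates. Metabolites detected by LC/ion-trap MSn.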

Liver microsome [2] = experiment: Drug level in Sprague-Dawley rat liver microsomes treated with 10 uM 20(S)-ginsenoside Rh2 for 60 mins by MS2 spectra; format: ADME; settings: 1 h; procedure, shortened: as §1
Liver [3] = experiment: Drug level in human liver S9 fraction treated with 10 uM 20(S)-ginsenoside Rh2 for 60 mins by MS2 spectra; format: ADME, subcellular; settings: s9, 1 h; procedure, shortened: as §1
Liver [4] = experiment: Retention time in human liver S9 fraction treated with 10 uM 20(S)-ginsenoside Rh2 by MS2 spectra; format: ADME, subcellular
Procedure, shortened: (§2)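 Samples: incubation mixed with equal volume methanol, centrifuged at 14,000g for 5 min, dried under nitrogen at 40°C, reconstituted. Separated on Eclipse XDB-C18 (4.6 × 150 mm, 5 μm) at 0.5 ml/min. Gradient: 0.1% formic acid in methanol against 0.1% formic acid in 5 mM ammonium acetate, 70% to 100% organic over 17 min. Ion-trap MSn detection.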

Liver cytosol [5] = experiment: Drug metabolism in human liver cytosol assessed as 26-carboxy,20(S)-Ginsenoside Rh2 formation at 10 uM by LC/MS analysis in presence of 100 uM raloxifene aldehyde oxidase inhibitor; format: ADME; settings: in the assay text read “100 nM raloxifene” for “100 uM raloxifene”
Procedure, shortened: (§3)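 Pooled human liver cytosol (1 mg/ml) with 2 mM NAD+ and inhibitor in 100 mM potassium phosphate pH 7.4; inhibitors given from DMSO, 0.1% v/v final. After 15 min preincubation at 37°C, started with 10 μM M1-1 or 26-aldehyde-Rh2. Run 60 min, stopped with ice-cold acetonitrile. Duplicates, uninhibited controls; M2-3 acid measured by LC/MSn.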

Liver cytosol [6] = experiment: Drug metabolism in human liver cytosol assessed as 26-carboxy,20(S)-Ginsenoside Rh2 formation at 10 uM by LC/MS analysis in presence of 50 uM disulfiram aldehyde dehydrogenase inhibitor; format: ADME; procedure, shortened: as §3
Liver [7] = experiment: Drug level in CD-1 mouse liver microsomes treated with 10 uM 20(S)-ginsenoside Rh2 for 60 mins by MS2 spectra; format: ADME; settings: 1 h; procedure, shortened: as §1
Liver microsome [8] = experiment: Drug level in beagle dog liver microsomes treated with 10 uM 20(S)-ginsenoside Rh2 for 60 mins by MS2 spectra; format: ADME, Canis lupus familiaris; settings: 1 h; procedure, shortened: as §1
[9] = Drug level in cynomolgus monkey liver microsomes treated with 10 uM 20(S)-ginsenoside Rh2 for 60 mins by MS2 spectra; format: ADME, Macaca fascicularis; settings: 1 h; procedure, shortened: as §1
Liver cytosol [10] = experiment: Drug metabolism in human liver cytosol assessed as 26-carboxy,20(S)-Ginsenoside Rh2 formation at 10 uM by LC/MS analysis in presence of 50 uM 4-methylpyrazole alcohol dehydrogenase inhibitor; format: ADME; procedure, shortened: as §3
Liver microsome [11] = experiment: Retention time in human liver microsomes treated with 10 uM 20(S)-ginsenoside Rh2 by MS2 spectra; format: ADME; procedure, shortened: as §2
Cytochrome P450 3A4 = Cytochrome P450 3A4 (Homo sapiens, UniProt P08684); experiment: Drug level in human recombinant CYP3A4 treated with 10 uM 20(S)-ginsenoside Rh2 for 60 mins by MS2 spectra; format: ADME; settings: recombinant enzyme, 1 h
Procedure, shortened: (§4)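 Recombinant human P450 (50 nM) with 10 μM Rh2 under the microsomal conditions: 100 mM potassium phosphate pH 7.4, 2 mM NADPH, 37°C for 60 min. Stopped with equal volume ice-cold acetonitrile. Run in duplicate; products analysed by LC/ion-trap MSn.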

Cytochrome P450 3A5 = Cytochrome P450 3A5 (Homo sapiens, UniProt P20815); experiment: Drug level in human recombinant CYP3A5 treated with 10 uM 20(S)-ginsenoside Rh2 for 60 mins by MS2 spectra; format: ADME; settings: recombinant enzyme, 1 h; procedure, shortened: as §4
[12] = Retention time in cynomolgus monkey liver microsomes treated with 10 uM 20(S)-ginsenoside Rh2 by MS2 spectra; format: ADME, Macaca fascicularis; procedure, shortened: as §2

Cytochrome P450 3A4, sequence (P08684 whole entry): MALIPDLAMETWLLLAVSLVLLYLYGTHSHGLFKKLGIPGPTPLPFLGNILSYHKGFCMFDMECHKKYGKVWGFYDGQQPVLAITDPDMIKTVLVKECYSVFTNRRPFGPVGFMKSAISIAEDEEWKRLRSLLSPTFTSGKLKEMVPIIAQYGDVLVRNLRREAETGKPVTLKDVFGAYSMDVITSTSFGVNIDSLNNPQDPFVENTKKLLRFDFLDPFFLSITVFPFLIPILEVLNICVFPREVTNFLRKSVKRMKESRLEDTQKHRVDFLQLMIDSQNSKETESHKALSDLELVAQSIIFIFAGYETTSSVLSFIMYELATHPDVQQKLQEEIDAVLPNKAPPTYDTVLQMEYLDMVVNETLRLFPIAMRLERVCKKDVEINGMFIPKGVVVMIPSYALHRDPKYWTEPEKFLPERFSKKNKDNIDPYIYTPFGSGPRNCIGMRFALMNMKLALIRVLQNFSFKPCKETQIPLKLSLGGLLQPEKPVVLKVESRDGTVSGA
Cytochrome P450 3A5, sequence (P20815 whole entry): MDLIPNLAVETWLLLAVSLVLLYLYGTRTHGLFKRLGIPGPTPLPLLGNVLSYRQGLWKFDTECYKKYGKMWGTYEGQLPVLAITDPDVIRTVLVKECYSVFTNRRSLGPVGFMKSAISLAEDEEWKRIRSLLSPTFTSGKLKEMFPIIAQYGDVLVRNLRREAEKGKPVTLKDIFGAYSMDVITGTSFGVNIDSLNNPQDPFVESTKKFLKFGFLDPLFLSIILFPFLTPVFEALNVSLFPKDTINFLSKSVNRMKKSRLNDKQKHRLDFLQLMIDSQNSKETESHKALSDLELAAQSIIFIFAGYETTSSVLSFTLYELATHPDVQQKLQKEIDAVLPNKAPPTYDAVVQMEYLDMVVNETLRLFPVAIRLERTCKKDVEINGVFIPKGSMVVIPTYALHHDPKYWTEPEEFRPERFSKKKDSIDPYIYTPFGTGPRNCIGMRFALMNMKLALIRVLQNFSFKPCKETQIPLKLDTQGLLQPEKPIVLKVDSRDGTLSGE

Row | Drug metabolism (Liver microsome [1]) | Drug metabolism (Liver microsome [2]) | Drug metabolism (Liver [3]) | Retention_time (Liver [4]) | Drug metabolism (Liver cytosol [5]) | Drug metabolism (Liver cytosol [6]) | Drug metabolism (Liver [7]) | Drug metabolism (Liver microsome [8]) | Drug metabolism [9] | Drug metabolism (Liver cytosol [10]) | Retention_time (Liver microsome [11]) | Drug metabolism (Cytochrome P450 3A4) | Drug metabolism (Cytochrome P450 3A5) | Retention_time [12] | SMILES
1 | metabolite_detected | metabolite_detected | metabolite_detected | 16.7 min | metabolite_not_detected | metabolite_not_detected | metabolite_detected | metabolite_detected | metabolite_detected | metabolite_not_detected | 16.7 min | metabolite_detected | metabolite_detected | – | C/C(=C\CC[C@](C)(O)[C@H]1CC[C@]2(C)[C@@H]1[C@H](O)C[C@@H]1[C@@]3(C)CC[C@H](O[C@@H]4O[C@H](CO)[C@@H](O)[C@H](O)[C@H]4O)C(C)(C)[C@@H]3CC[C@]12C)CO
2 | metabolite_not_detected | metabolite_not_detected | metabolite_not_detected | – | – | – | metabolite_not_detected | metabolite_not_detected | metabolite_detected | – | – | metabolite_not_detected | metabolite_not_detected | 10.6 min | CC(C)(O)C(CC[C@](C)(O)[C@H]1CC[C@]2(C)[C@@H]1[C@H](O)C[C@@H]1[C@@]3(C)CC[C@H](O[C@@H]4O[C@H](CO)[C@@H](O)[C@H](O)[C@H]4O)C(C)(C)[C@@H]3CC[C@]12C)SC[C@H](NC(=O)CC[C@H](N)C(=O)O)C(=O)NCC(=O)O (some centres not stated)
